Laboratory results from ChEMBL document CHEMBL1667749, “Design & synthesis of N'-[substituted] pyridine-4-carbohydrazides as potential anticonvulsant agents” (Eur J Med Chem, 2011).
Active and inactive are the calls of the source. No cut-off for these calls is given here.

Assays:
Mus musculus [1] = assay: Anticonvulsant activity in ip dosed albino CF-1 mouse assessed as dose required to protect against maximal electroshock-induced seizures after 2 hrs; format: functional
Method in brief: (§1)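 Male CF-1 mice (18–25 g), i.p. in 0.5% methyl cellulose at 30, 100 and 300 mg/kg; MES: 60 Hz, 50 mA, 0.2 s through tetracaine-primed corneal electrodes; protection = abolished hind limb tonic extension. Value given as minimum dose active in half or more of mice.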

Mus musculus [2] = assay: Anticonvulsant activity in ip dosed albino CF-1 mouse assessed as dose required to protect against maximal electroshock-induced seizures after 0.5 hrs; format: functional; method in brief: as §1
Mus musculus [3] = assay: Anticonvulsant activity in albino CF-1 mouse assessed as protection against subcutaneous metrazol-induced seizures at 300 mg/kg, ip after 0.5 hrs; format: functional, organism-based; parameters: dose 300 mg/kg
Method in brief: (§2)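 Male CF-1 mice, i.p. at 30, 100, 300 mg/kg in 0.5% methyl cellulose; metrazol dose convulsing 97% of animals injected s.c. in midline neck fold, mice isolated and watched 30 min; protected if no 3–5 s clonic spasm episode of limbs, jaws or vibrissae.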

Mus musculus [4] = assay: Anticonvulsant activity in ip dosed albino CF-1 mouse assessed as dose required to protect against maximal electroshock-induced seizures after 4 hrs; format: functional; method in brief: as §1
Mus musculus [5] = assay: Anticonvulsant activity in albino CF-1 mouse assessed as protection against subcutaneous metrazol-induced seizures at 300 mg/kg, ip after 4 hrs; format: functional, organism-based; parameters: dose 300 mg/kg; method in brief: as §2
Mus musculus [6] = assay: Neurotoxicity in ip dosed albino CF-1 mouse assessed as dose required to cause motor impairment after 4 hrs by rotarod test; format: toxicity, organism-based; settings: in vivo
Method in brief: (§3)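 Minimal motor impairment in male CF-1 mice by rotorod after i.p. dosing; toxic if animal falls off rotating rod 3 times within 1 min. Screen doses 30, 100, 300 mg/kg; quantitative TD50 (95% confidence interval) determined at time of peak effect.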

Mus musculus [7] = assay: Neurotoxicity in ip dosed albino CF-1 mouse assessed as dose required to cause motor impairment after 0.5 hrs by rotarod test; format: toxicity, organism-based; settings: in vivo; method in brief: as §3
Rattus norvegicus [8] = assay: Anticonvulsant activity in Sprague-Dawley rat assessed as protection against maximal electroshock-induced seizures at 30 mg/kg, po after 1 hr; format: functional, organism-based; parameters: dose 30 mg/kg
Method in brief: (§4)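 Male Sprague Dawley rats (100–150 g; 115–150 g in text), compound suspended in 0.5% methyl cellulose, given orally; MES challenge: 60 Hz alternating current, 150 mA, 0.2 s via corneal electrodes primed with 0.5% tetracaine HCl electrolyte. Protection = abolition of hind limb tonic extension; four rats per time point, scored as number protected.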

Rattus norvegicus [9] = assay: Neurotoxicity in Sprague-Dawley rat assessed as motor impairment at 30 mg/kg, po after 2 hrs by rotarod test; format: toxicity, organism-based; parameters: dose 30 mg/kg, route oral; settings: in vivo
Rattus norvegicus [10] = assay: Neurotoxicity in Sprague-Dawley rat assessed as motor impairment at 30 mg/kg, po after 0.25 hrs by rotarod test; format: toxicity, organism-based; parameters: dose 30 mg/kg, route oral; settings: in vivo
Mus musculus [11] = assay: Anticonvulsant activity in albino CF-1 mouse assessed as protection against 6 Hz psychomotor seizure at 100 mg/kg, ip after 0.5 hrs by minimal clonic seizure test; format: functional
Method in brief: (§5)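 Male CF-1 mice (18–25 g), i.p. 100 mg/kg in 0.5% methyl cellulose suspension; 6 Hz corneal stimulation, 32 mA for 3 s, four mice per time point. Protected if no minimal clonic phase with stereotyped automatistic behaviour.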

Rattus norvegicus [12] = assay: Anticonvulsant activity in Sprague-Dawley rat assessed as protection against maximal electroshock-induced seizures at 30 mg/kg, po after 0.5 hrs; format: functional, organism-based; parameters: dose 30 mg/kg; method in brief: as §4
Rattus norvegicus [13] = assay: Acute toxicity in Sprague-Dawley rat assessed as motor impairment at 300 mg/kg, ip after 0.5 hrs; format: organism-based; parameters: dose 300 mg/kg, route intraperitoneal; settings: in vivo
Method in brief: (§6)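 Male albino Sprague Dawley rats, two per dose, given test compound i.p. as a suspension in 0.5% methyl cellulose. Behaviour was closely observed and recorded over 4 h to detect acute motor impairment. Values are scored as animals toxic over animals tested at each time point.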

Rattus norvegicus [14] = assay: Neurotoxicity in Sprague-Dawley rat assessed as motor impairment at 30 mg/kg, po after 4 hrs by rotarod test; format: toxicity, organism-based; parameters: dose 30 mg/kg, route oral; settings: in vivo
Mus musculus [15] = assay: Anticonvulsant activity in ip dosed albino CF-1 mouse assessed as protection against maximal electroshock-induced seizures after 1 hr; format: functional; settings: albino CF-1, ip
Mus musculus [16] = assay: Anticonvulsant activity in ip dosed albino CF-1 mouse assessed as protection against 6 Hz psychomotor seizure after 0.25 hrs by minimal clonic seizure test; format: functional; settings: albino CF-1, ip
Method in brief: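 Quantitative 6 Hz test in male CF-1 mice dosed i.p.; 32 mA for 3 s via corneal electrodes at time of peak effect; ED50 with 95% confidence interval, slope and standard error reported.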

Rattus norvegicus [17] = assay: Acute toxicity in Sprague-Dawley rat assessed as motor impairment at 100 mg/kg, ip after 2 hrs; format: organism-based; parameters: dose 100 mg/kg, route intraperitoneal; settings: in vivo; method in brief: as §6
Mus musculus [18] = assay: Anticonvulsant activity in albino CF-1 mouse assessed as protection against 6 Hz psychomotor seizure at 100 mg/kg, ip after 1 hr by minimal clonic seizure test; format: functional; settings: route intraperitoneal; method in brief: as §5
Rattus norvegicus [19] = assay: Acute toxicity in Sprague-Dawley rat assessed as motor impairment at 300 mg/kg, ip after 0.25 hrs; format: organism-based; parameters: dose 300 mg/kg, route intraperitoneal; settings: in vivo; method in brief: as §6
Mus musculus [20] = assay: Neurotoxicity in albino CF-1 mouse assessed as motor impairment at 300 mg/kg, ip after 4 hrs by rotarod test; format: toxicity, organism-based; parameters: dose 300 mg/kg, route intraperitoneal; settings: in vivo; method in brief: as §3
Rattus norvegicus [21] = assay: Neurotoxicity in Sprague-Dawley rat assessed as motor impairment at 30 mg/kg, po after 1 hr by rotarod test; format: toxicity, organism-based; parameters: dose 30 mg/kg, route oral; settings: in vivo
Rattus norvegicus [22] = assay: Acute toxicity in Sprague-Dawley rat assessed as motor impairment at 300 mg/kg, ip after 1 hr; format: organism-based; parameters: dose 300 mg/kg, route intraperitoneal; settings: in vivo; method in brief: as §6
Mus musculus [23] = assay: Neurotoxicity in albino CF-1 mouse assessed as motor impairment at 300 mg/kg, ip after 0.5 hrs by rotarod test; format: toxicity, organism-based; parameters: dose 300 mg/kg, route intraperitoneal; settings: in vivo; method in brief: as §3
Rattus norvegicus [24] = assay: Neurotoxicity in Sprague-Dawley rat assessed as motor impairment at 30 mg/kg, po after 0.5 hrs by rotarod test; format: toxicity, organism-based; parameters: dose 30 mg/kg, route oral; settings: in vivo
[25] = Neurotoxicity in ip dosed albino CF-1 mouse assessed as motor impairment after 8 hrs by rotarod test; format: toxicity, organism-based; settings: in vivo, read-out: ID50
Rattus norvegicus [26] = assay: Acute toxicity in Sprague-Dawley rat assessed as motor impairment at 100 mg/kg, ip after 0.25 hrs; format: organism-based; parameters: dose 100 mg/kg, route intraperitoneal; settings: in vivo; method in brief: as §6
Mus musculus [27] = organism: Mus musculus; assay: Protective index, ratio of TD50 for albino CF-1 mouse to ED50 for albino CF-1 mouse assessed as protection against 6 Hz psychomotor seizure; format: functional
Method in brief: (§7)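 Protection index = TD50 (rotorod, mice, i.p.) divided by ED50 from MES or 6 Hz test, each at its time of peak effect.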

Rattus norvegicus [28] = assay: Toxicity in Sprague-Dawley rat assessed as change in body weight at 200 mg/kg, ip measured after 24 hrs of clonus of one of the fore limbs seizure stage in non-protected rat; format: organism-based; parameters: dose 200 mg/kg, route intraperitoneal; settings: in vivo
Method in brief: (§8)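 Male Sprague Dawley rats (150–180 g) dosed i.p. then challenged with pilocarpine; body weight change measured 24 h after first Stage III seizure, split by protected and non-protected rats, given ± S.E.M.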

Rattus norvegicus [29] = assay: Anticonvulsant activity in Sprague-Dawley rat assessed as protection against maximal electroshock-induced seizures at 30 mg/kg, po after 2 hrs; format: functional; method in brief: as §4
[30] = Octanol-phosphate buffer partition coefficient, log P of the compound at 5 mg, after 24 hrs by UV spectroscopic analysis; format: physicochemical
Method in brief: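 5 mg compound added to 10 mL octanol plus 10 mL phosphate buffer in stoppered tube, mechanically shaken 24 h at room temperature, then left in separating funnel 6 h to equilibrate.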

Mus musculus [31] = assay: Anticonvulsant activity in albino CF-1 mouse assessed as protection against 6 Hz psychomotor seizure at 100 mg/kg, ip after 0.25 hrs by minimal clonic seizure test; format: functional; settings: route intraperitoneal; method in brief: as §5
Mus musculus [32] = assay: Anticonvulsant activity in albino CF-1 mouse assessed as protection against 6 Hz psychomotor seizure at 100 mg/kg, ip after 2 hrs by minimal clonic seizure test; format: functional; method in brief: as §5
Mus musculus [33] = organism: Mus musculus; assay: Protective index, ratio of TD50 for albino CF-1 mouse to ED50 for albino CF-1 mouse assessed as protection against maximal electroshock-induced seizures; format: functional; method in brief: as §7
Rattus norvegicus [34] = assay: Acute toxicity in Sprague-Dawley rat assessed as motor impairment at 100 mg/kg, ip after 0.5 hrs; format: organism-based; parameters: dose 100 mg/kg, route intraperitoneal; settings: in vivo; method in brief: as §6
Rattus norvegicus [35] = assay: Acute toxicity in Sprague-Dawley rat assessed as motor impairment at 100 mg/kg, ip after 4 hrs; format: organism-based; parameters: dose 100 mg/kg, route intraperitoneal; settings: in vivo; method in brief: as §6
Rattus norvegicus [36] = assay: Anticonvulsant activity in Sprague-Dawley rat assessed as protection against maximal electroshock-induced seizures at 30 mg/kg, po after 4 hrs; format: functional, organism-based; parameters: dose 30 mg/kg; method in brief: as §4
Mus musculus [37] = assay: Anticonvulsant activity in albino CF-1 mouse assessed as protection against 6 Hz psychomotor seizure at 100 mg/kg, ip after 4 hrs by minimal clonic seizure test; format: functional, organism-based; parameters: dose 100 mg/kg; method in brief: as §5
Mus musculus [38] = assay: Anticonvulsant activity in albino CF-1 mouse assessed as protection against maximal electroshock-induced seizures at 300 mg/kg, ip after 0.5 hrs; format: functional, organism-based; parameters: dose 300 mg/kg; method in brief: as §1
Rattus norvegicus [39] = assay: Anticonvulsant activity in Sprague-Dawley rat assessed as protection against maximal electroshock-induced seizures at 30 mg/kg, po after 0.25 hrs; format: functional, organism-based; parameters: dose 30 mg/kg; method in brief: as §4
Rattus norvegicus [40] = assay: Anticonvulsant activity in Sprague-Dawley rat assessed as protection against pilocarpine-induced status epilepticus at 200 mg/kg, ip; format: functional, organism-based; parameters: dose 200 mg/kg
Method in brief: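 Male albino Sprague Dawley rats (150–180 g) dosed i.p., then challenged with pilocarpine; qualitative screen scored as protection or no protection, seizure severity graded on the Racine scale; N/F and deaths recorded, time taken post first Stage III seizure.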

Rattus norvegicus [41] = assay: Acute toxicity in Sprague-Dawley rat assessed as motor impairment at 100 mg/kg, ip after 1 hr; format: organism-based; parameters: dose 100 mg/kg, route intraperitoneal; settings: in vivo; method in brief: as §6
Rattus norvegicus [42] = assay: Toxicity in Sprague-Dawley rat assessed as change in body weight at 200 mg/kg, ip measured after 24 hrs of clonus of one of the fore limbs seizure stage in protected rat; format: organism-based; parameters: dose 200 mg/kg, route intraperitoneal; settings: in vivo; method in brief: as §8
Mus musculus [43] = assay: Anticonvulsant activity in ipp dosed albino CF-1 mouse assessed as protection against subcutaneous metrazol-induced seizures after 1 hr; format: functional; settings: albino CF-1, sc

O=C1NC(=O)C(c2ccccc2)(c2ccccc2)N1 [PHENYTOIN]
Activity (Mus musculus [1]): 30 mg/kg
Activity (Mus musculus [2]): 30 mg/kg
Activity (Mus musculus [3]): inactive
Activity (Mus musculus [4]): 30 mg/kg
Activity (Mus musculus [5]): inactive
Activity (Mus musculus [6]): 100 mg/kg
Activity (Mus musculus [7]): 100 mg/kg

O=C(N/N=C\c1ccc(Oc2ccc(F)cc2)cc1)c1ccncc1
Activity (Rattus norvegicus [8]): inactive
Activity (Rattus norvegicus [9]): Non-toxic
Activity (Rattus norvegicus [10]): Non-toxic
Activity (Mus musculus [11]): Active
Activity (Rattus norvegicus [12]): inactive
Activity (Rattus norvegicus [13]): Toxic
Activity (Rattus norvegicus [14]): Non-toxic
ED50 (Mus musculus [15]): 128 mg/kg
ED50 (Mus musculus [16]): 53.3 mg/kg
Activity (Rattus norvegicus [17]): Non-toxic
Activity (Mus musculus [18]): 50%
Activity (Rattus norvegicus [19]): Toxic
Activity (Mus musculus [20]): Non-toxic
Activity (Rattus norvegicus [21]): Non-toxic
Activity (Rattus norvegicus [22]): Toxic
Activity (Mus musculus [23]): Non-toxic
Activity (Mus musculus [1]): 100 mg/kg
Activity (Rattus norvegicus [24]): Non-toxic
TD50 at 8 h [25]: 344 mg/kg
Activity (Rattus norvegicus [26]): Non-toxic
PI (Mus musculus [27]): 6.44
Activity (Rattus norvegicus [28]): 24.2 g
Activity (Rattus norvegicus [29]): 25%
logP at 24 h [30]: 3.5
Activity (Mus musculus [31]): 75%
Activity (Mus musculus [32]): inactive
PI (Mus musculus [33]): 2.67
Activity (Rattus norvegicus [34]): Non-toxic
Activity (Rattus norvegicus [35]): Non-toxic
Activity (Mus musculus [3]): inactive
Activity (Mus musculus [4]): 300 mg/kg
Activity (Rattus norvegicus [36]): inactive
Activity (Mus musculus [37]): inactive
Activity (Mus musculus [38]): inactive
Activity (Rattus norvegicus [39]): inactive
Activity (Mus musculus [5]): inactive
Activity (Rattus norvegicus [40]): inactive
Activity (Rattus norvegicus [41]): Non-toxic
Activity (Rattus norvegicus [42]): Non-toxic
ED50 (Mus musculus [43]): > 250 mg/kg
